From ChEMBL document CHEMBL4689842, “EUbOPEN Chemogenomics Library wave 1” (2021)

Test system: Fibroblast
Experiment: Multiplex assay against human fibroblast
Assay type: toxicity, cell-based
Summary of the method: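 Live cells were stained at seeding with Hoechst33342, BioTracker Green Microtubule Cytoskeleton Dye, MitoTracker Red and Annexin V Alexa Fluor 680. Following compound addition, they were imaged on a CQ1 microscope at 37°C and 5% CO2 and gated by CellPathfinder machine learning into Hoechst high-intensity objects or normal cells, with normal cells split into healthy, pyknosed or fragmented nuclei and pyknosed cells into mitotic or apoptotic. Tubulin, mitochondrial-mass and membrane-permeability phenotypes are per cents of healthy-nucleus cells.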

[1] = 12 h, 1 µM, compound concentration 1 uM, replicate 1
[2] = 12 h, 1 µM, compound concentration 1 uM, replicate 2
[3] = 12 h, 10 µM, compound concentration 10 uM, replicate 1
[4] = 12 h, 10 µM, compound concentration 10 uM, replicate 2
[5] = 24 h, 1 µM, compound concentration 1 uM, replicate 1
[6] = 24 h, 1 µM, compound concentration 1 uM, replicate 2
[7] = 24 h, 10 µM, compound concentration 10 uM, replicate 1
[8] = 24 h, 10 µM, compound concentration 10 uM, replicate 2
[9] = 48 h, 1 µM, compound concentration 1 uM, replicate 1
[10] = 48 h, 1 µM, compound concentration 1 uM, replicate 2
[11] = 48 h, 10 µM, compound concentration 10 uM, replicate 1
[12] = 48 h, 10 µM, compound concentration 10 uM, replicate 2

O=C1NCN(c2ccccc2)C12CCN(CCCOc1ccc(F)cc1)CC2 [SPIRAMIDE]
Population Apoptotic (%) [1]: 75% | Population Fragmented Nuclei (%) [1]: 40% | Population Healthy Nuclei (%) [1]: 31% | Population Hoechst High Intensity Objects (%) [1]: 15% | Population Membrane Permeable-Phenotype (%) [1]: 22% | Population Mitochondria Different-Phenotype (%) [1]: 11% | Population Mitotic Cells (%) [1]: 24% | Population Normal (%) [1]: 84% | Population Pyknosed Nuclei (%) [1]: 28% | Population Tubulin-Different-Phenotype (%) [1]: 33% | Total Cell Count [1]: 136 | Population Apoptotic (%) [2]: 0% | Population Fragmented Nuclei (%) [2]: 10% | Population Healthy Nuclei (%) [2]: 88% | Population Hoechst High Intensity Objects (%) [2]: 7% | Population Membrane Permeable-Phenotype (%) [2]: 0% | Population Mitochondria Different-Phenotype (%) [2]: 10% | Population Mitotic Cells (%) [2]: 100% | Population Normal (%) [2]: 92% | Population Pyknosed Nuclei (%) [2]: 1% | Population Tubulin-Different-Phenotype (%) [2]: 6% | Total Cell Count [2]: 74 | Population Apoptotic (%) [3]: 66% | Population Fragmented Nuclei (%) [3]: 25% | Population Healthy Nuclei (%) [3]: 44% | Population Hoechst High Intensity Objects (%) [3]: 13% | Population Membrane Permeable-Phenotype (%) [3]: 6% | Population Mitochondria Different-Phenotype (%) [3]: 54% | Population Mitotic Cells (%) [3]: 33% | Population Normal (%) [3]: 86% | Population Pyknosed Nuclei (%) [3]: 30% | Population Tubulin-Different-Phenotype (%) [3]: 82% | Total Cell Count [3]: 162 | Population Apoptotic (%) [4]: 50% | Population Fragmented Nuclei (%) [4]: 3% | Population Healthy Nuclei (%) [4]: 88% | Population Hoechst High Intensity Objects (%) [4]: 8% | Population Membrane Permeable-Phenotype (%) [4]: 2% | Population Mitochondria Different-Phenotype (%) [4]: 27% | Population Mitotic Cells (%) [4]: 50% | Population Normal (%) [4]: 91% | Population Pyknosed Nuclei (%) [4]: 7% | Population Tubulin-Different-Phenotype (%) [4]: 12% | Total Cell Count [4]: 91 | Population Apoptotic (%) [5]: 57% | Population Fragmented Nuclei (%) [5]: 31% | Population Healthy Nuclei (%) [5]: 45% | Population Hoechst High Intensity Objects (%) [5]: 13% | Population Membrane Permeable-Phenotype (%) [5]: 25% | Population Mitochondria Different-Phenotype (%) [5]: 5% | Population Mitotic Cells (%) [5]: 42% | Population Normal (%) [5]: 86% | Population Pyknosed Nuclei (%) [5]: 22% | Population Tubulin-Different-Phenotype (%) [5]: 44% | Total Cell Count [5]: 132 | Population Apoptotic (%) [6]: 0% | Population Fragmented Nuclei (%) [6]: 7% | Population Healthy Nuclei (%) [6]: 89% | Population Hoechst High Intensity Objects (%) [6]: 6% | Population Membrane Permeable-Phenotype (%) [6]: 2% | Population Mitochondria Different-Phenotype (%) [6]: 7% | Population Mitotic Cells (%) [6]: 100% | Population Normal (%) [6]: 93% | Population Pyknosed Nuclei (%) [6]: 3% | Population Tubulin-Different-Phenotype (%) [6]: 7% | Total Cell Count [6]: 76 | Population Apoptotic (%) [7]: 70% | Population Fragmented Nuclei (%) [7]: 20% | Population Healthy Nuclei (%) [7]: 60% | Population Hoechst High Intensity Objects (%) [7]: 16% | Population Membrane Permeable-Phenotype (%) [7]: 10% | Population Mitochondria Different-Phenotype (%) [7]: 44% | Population Mitotic Cells (%) [7]: 29% | Population Normal (%) [7]: 83% | Population Pyknosed Nuclei (%) [7]: 18% | Population Tubulin-Different-Phenotype (%) [7]: 85% | Total Cell Count [7]: 177 | Population Apoptotic (%) [8]: 27% | Population Fragmented Nuclei (%) [8]: 3% | Population Healthy Nuclei (%) [8]: 78% | Population Hoechst High Intensity Objects (%) [8]: 6% | Population Membrane Permeable-Phenotype (%) [8]: 2% | Population Mitochondria Different-Phenotype (%) [8]: 21% | Population Mitotic Cells (%) [8]: 72% | Population Normal (%) [8]: 93% | Population Tubulin-Different-Phenotype (%) [8]: 10% | Total Cell Count [8]: 118 | Population Apoptotic (%) [9]: 60% | Population Fragmented Nuclei (%) [9]: 36% | Population Healthy Nuclei (%) [9]: 45% | Population Hoechst High Intensity Objects (%) [9]: 14% | Population Membrane Permeable-Phenotype (%) [9]: 32% | Population Mitochondria Different-Phenotype (%) [9]: 5% | Population Mitotic Cells (%) [9]: 40% | Population Normal (%) [9]: 85% | Population Pyknosed Nuclei (%) [9]: 17% | Population Tubulin-Different-Phenotype (%) [9]: 34% | Total Cell Count [9]: 133 | Population Apoptotic (%) [10]: 0% | Population Fragmented Nuclei (%) [10]: 15% | Population Healthy Nuclei (%) [10]: 83% | Population Hoechst High Intensity Objects (%) [10]: 5% | Population Membrane Permeable-Phenotype (%) [10]: 13% | Population Mitochondria Different-Phenotype (%) [10]: 0% | Population Mitotic Cells (%) [10]: 100% | Population Normal (%) [10]: 94% | Population Pyknosed Nuclei (%) [10]: 0% | Population Tubulin-Different-Phenotype (%) [10]: 36% | Total Cell Count [10]: 137 | Population Apoptotic (%) [11]: 69% | Population Fragmented Nuclei (%) [11]: 31% | Population Healthy Nuclei (%) [11]: 59% | Population Hoechst High Intensity Objects (%) [11]: 22% | Population Membrane Permeable-Phenotype (%) [11]: 3% | Population Mitochondria Different-Phenotype (%) [11]: 47% | Population Mitotic Cells (%) [11]: 30% | Population Normal (%) [11]: 77% | Population Pyknosed Nuclei (%) [11]: 9% | Population Tubulin-Different-Phenotype (%) [11]: 80% | Total Cell Count [11]: 186 | Population Apoptotic (%) [12]: 50% | Population Healthy Nuclei (%) [12]: 64% | Population Hoechst High Intensity Objects (%) [12]: 9% | Population Membrane Permeable-Phenotype (%) [12]: 8% | Population Mitochondria Different-Phenotype (%) [12]: 2% | Population Mitotic Cells (%) [12]: 50% | Population Normal (%) [12]: 90% | Population Pyknosed Nuclei (%) [12]: 3% | Population Tubulin-Different-Phenotype (%) [12]: 29% | Total Cell Count [12]: 123
